Results from ChEMBL document CHEMBL3779824, “Design and synthesis of novel chalcones as potent selective monoamine oxidase-B inhibitors” (Eur J Med Chem, 2016).

Columns and labels:
[1] = target: T1, Amine oxidase [flavin-containing] B (Homo sapiens, UniProt P27338); experiment: Inhibition of recombinant human MAOB expressed in baculovirus infected BTI insect cell microsomes at 10 uM using MMTP as substrate preincubated for 5 mins followed by substrate addition by spectrophotometric analysis
T1 sequence (P27338 whole entry): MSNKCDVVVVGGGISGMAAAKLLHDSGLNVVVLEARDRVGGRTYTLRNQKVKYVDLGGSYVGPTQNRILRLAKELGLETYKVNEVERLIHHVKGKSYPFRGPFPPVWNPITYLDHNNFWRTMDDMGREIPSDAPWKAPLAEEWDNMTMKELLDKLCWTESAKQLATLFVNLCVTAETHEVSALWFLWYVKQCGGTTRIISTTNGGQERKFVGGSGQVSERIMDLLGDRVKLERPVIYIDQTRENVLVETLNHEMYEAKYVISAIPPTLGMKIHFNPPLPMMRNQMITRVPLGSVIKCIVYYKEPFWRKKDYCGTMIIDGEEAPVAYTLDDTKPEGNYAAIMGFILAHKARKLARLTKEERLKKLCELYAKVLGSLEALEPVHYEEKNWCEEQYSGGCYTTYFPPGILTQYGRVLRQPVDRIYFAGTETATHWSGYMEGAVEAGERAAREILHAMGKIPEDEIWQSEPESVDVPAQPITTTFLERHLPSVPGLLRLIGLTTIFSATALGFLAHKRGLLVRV
Summary of the method: (§1)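 Insect-cell microsomes carrying recombinant human enzyme (25 µg per assay) in 0.1 M potassium phosphate. Incubated with inhibitor at 10 µM final (DMSO 3.3% v/v final) for 5 min at 37 °C. Started with MMTP at 0.15 mM. Absorbance increase followed at 420 nm at 37 °C, with v0 from ε 25000 M-1 cm-1. Activity given as a ratio to a DMSO-only control (100%).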

[2] = target: T2, Amine oxidase [flavin-containing] A (Homo sapiens, UniProt P21397); experiment: Inhibition of recombinant human MAOA expressed in baculovirus infected BTI insect cell microsomes at 10 uM using MMTP as substrate preincubated for 5 mins followed by substrate addition by spectrophotometric analysis; summary of the method: as §1
T2 sequence (P21397 whole entry): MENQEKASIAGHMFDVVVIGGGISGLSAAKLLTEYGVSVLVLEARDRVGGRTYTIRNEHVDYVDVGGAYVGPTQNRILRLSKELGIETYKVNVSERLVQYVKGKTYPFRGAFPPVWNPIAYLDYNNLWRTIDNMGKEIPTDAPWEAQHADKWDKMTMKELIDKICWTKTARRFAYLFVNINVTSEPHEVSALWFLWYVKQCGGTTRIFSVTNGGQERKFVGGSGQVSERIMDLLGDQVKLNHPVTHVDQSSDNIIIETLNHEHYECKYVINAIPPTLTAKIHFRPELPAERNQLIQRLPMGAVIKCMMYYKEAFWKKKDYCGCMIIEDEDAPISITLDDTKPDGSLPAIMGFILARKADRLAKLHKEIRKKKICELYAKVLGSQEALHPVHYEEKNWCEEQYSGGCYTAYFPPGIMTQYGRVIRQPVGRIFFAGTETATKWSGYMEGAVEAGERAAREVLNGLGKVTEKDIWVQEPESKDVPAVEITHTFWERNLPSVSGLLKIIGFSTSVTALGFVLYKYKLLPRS

[3] = target: T1, Amine oxidase [flavin-containing] B; experiment: Inhibition of recombinant human MAOB expressed in baculovirus infected BTI insect cell microsomes using MMTP as substrate preincubated for 5 mins followed by substrate addition by spectrophotometric analysis
Summary of the method: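 MAO-B in insect-cell microsomes, 25 µg in 0.1 M potassium phosphate with 3.3% v/v DMSO final. Preincubated with inhibitor for 5 min at 37 °C, then MMTP added at 0.15 mM. Absorbance read at 420 nm at 37 °C. Remaining activity relative to the DMSO control was fitted against log10[I] to a dose-response curve for IC50. Mean ± SEM of two experiments.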

[4] = target: T1, Amine oxidase [flavin-containing] B; experiment: Competitive inhibition of human MAOB overexpressed in Pichia pastoris using MMTP as substrate preincubated for 5 mins followed by substrate addition by UV/vis spectrophotometric analysis
Summary of the method: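 Purified recombinant human MAO-B in reaction buffer containing 0.25% v/v reduced Triton X-100. MMTP assay read at 420 nm in quartz cuvettes under aerobic conditions at 25 °C. MMTP was varied from 0.07 to 2.00 mM and inhibitor from 3 to 40 µM. Apparent kcat (v0/[E]) was plotted against substrate and fitted to competitive, uncompetitive and noncompetitive models to give Ki.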

[5] = target: T1, Amine oxidase [flavin-containing] B; experiment: Time-dependent inhibition of recombinant human MAOB expressed in baculovirus infected BTI insect cell microsomes at IC50 using MMTP as substrate preincubated for 5 mins followed by substrate addition measured after 5 to 60 mins by spectrophotometric analysis
Summary of the method: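 Microsomal human MAO-B was preincubated with inhibitor at 0.55 µM final for 5, 15, 30 or 60 min. Residual activity was then measured in the MMTP assay (420 nm, 37 °C). Rates expressed as apparent kcat (min-1); SEM from two replicates.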

inhibition at 10 µM [1]	inhibition at 10 µM [2]	IC50 [3]	Ki [4]	TDI [5]	SMILES
27%	0%				COc1cccc(/C=C/C(=O)c2ccccc2C(F)(F)F)c1OC
93%	0%	1 µM	0.72 µM		CS(=O)(=O)c1ccc(C(=O)/C=C/c2cccc3c2OCO3)cc1
86%	0%	0.95 µM	0.55 µM		CSc1ccc(C(=O)/C=C/c2cccc3c2OCO3)cc1
96%	16%	0.55 µM	0.78 µM	Not Active	O=C(/C=C/c1cccc2c1OCO2)c1cccc(C(F)(F)F)c1
7%					O=C(/C=C/c1cccc2c1OCO2)c1ccccc1C(F)(F)F
41%	0%				COc1cccc(/C=C/C(=O)c2cccc(OC(F)(F)F)c2)c1OC
88%	0%	1.51 µM	2.36 µM		O=C(/C=C/c1cccc2c1OCO2)c1cccc(OC(F)(F)F)c1
90%	0%	1.97 µM	1.15 µM		COc1cccc(/C=C/C(=O)c2ccc(S(C)(=O)=O)cc2)c1OC
63%	0%	4.49 µM			COc1cccc(/C=C/C(=O)c2cccc(C(F)(F)F)c2)c1OC
36%	0%				COc1cccc(/C=C/C(=O)c2ccc(SC)cc2)c1OC
